Results: ChEMBL document CHEMBL1150676, “Two new biologically active triterpenoidal saponins acylated with salicylic acid from Albizia adianthifolia” (J Nat Prod, 2003)
The source made the active and inactive calls. The rule behind the calls is not given here.

Legend:
[1] = Toxicity in sheep erythrocytes assessed as induction of hemolysis; assay type: cell-based, Ovis aries, Erythrocyte; details: read-out: HD50 (the source's name)
Procedure, shortened: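 Hemolysis measured on sheep erythrocytes, tested up to 400 μg/mL. Activity expressed as HC50 (μg/mL).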

Jurkat [2] = test: Cytotoxicity against human Jurkat cells at 1 uM; assay type: functional, cell-based
Procedure, shortened: (§1)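 Jurkat human T-cell leukemia cells exposed to compounds at 10⁻²–10 μM. Proliferation read by ³H-thymidine incorporation and expressed as stimulation index (SI). Mean ± SE, n = 4.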

Jurkat [3] = test: Cytotoxicity against human Jurkat cells at =>10 uM; assay type: functional, cell-based; procedure, shortened: as §1
Jurkat [4] = test: Immunomodulatory effect in human Jurkat cells assessed as cell proliferation stimulation index at 1 to 10 uM by [3H]thymidine incorporation assay
Jurkat [5] = test: Immunomodulatory effect in human Jurkat cells by [3H]thymidine incorporation assay
Jurkat [6] = test: Inhibition of human Jurkat cell proliferation at 1 uM by [3H]thymidine incorporation assay
Jurkat [7] = test: Immunomodulatory effect in human Jurkat cells assessed as cell proliferation stimulation index at 0.01 uM by [3H]thymidine incorporation assay

SMILES | HC50 [1] [µg/mL] | Activity (Jurkat [2]) | Activity (Jurkat [3]) | Activity (Jurkat [4]) | Activity (Jurkat [5]) | Activity (Jurkat [6]) | Activity (Jurkat [7])
CC(=O)N[C@H]1[C@H](O[C@H]2CC[C@]3(C)[C@H]4CC=C5[C@@H]6CC(C)(C)[C@@H](OC(=O)c7ccccc7O)C[C@]6(C(=O)O[C@@H]6O[C@H](CO)[C@@H](O)[C@H](O)[C@H]6O[C@@H]6O[C@@H](C)[C@H](O[C@@H]7O[C@@H](CO)[C@H](O)[C@H]7O)[C@@H](O[C@@H]7O[C@H](CO)[C@@H](O)[C@H](O)[C@H]7O)[C@H]6O)[C@H](O)C[C@@]5(C)[C@]4(C)CC[C@H]3C2(C)C)O[C@H](CO[C@@H]2O[C@H](C)[C@H](O)[C@H](O)[C@H]2O[C@@H]2OC[C@@H](O)[C@H](O)[C@H]2O)[C@@H](O)[C@@H]1O [ADIANTHIFOLIOSIDE A] | 17.5 | Toxic |  |  |  |  | 
C=CC(C)(CC/C=C(\CO)C(=O)O[C@H]1C[C@]2(C(=O)O)[C@H](O)C[C@]3(C)C(=CC[C@@H]4[C@@]5(C)CC[C@H](O[C@@H]6O[C@H](CO[C@@H]7O[C@H](C)[C@H](O)[C@H](O)[C@H]7O[C@@H]7OC[C@@H](O)[C@H](O)[C@H]7O)[C@@H](O)[C@H](O)[C@H]6O[C@@H]6O[C@H](CO)[C@@H](O)[C@H](O)[C@H]6O)C(C)(C)[C@@H]5CC[C@]43C)[C@@H]2CC1(C)C)O[C@@H]1O[C@@H](C)[C@H](O)[C@@H](O)[C@@H]1O (stereo not given in full) | > 400 |  | Toxic |  |  |  | 
CC(=O)N[C@H]1[C@H](O[C@H]2CC[C@]3(C)[C@H]4CC=C5[C@@H]6CC(C)(C)[C@@H](O)C[C@]6(C(=O)O)[C@H](O)C[C@@]5(C)[C@]4(C)CC[C@H]3C2(C)C)O[C@H](CO[C@@H]2O[C@H](C)[C@H](O)[C@H](O)[C@H]2O[C@@H]2OC[C@@H](O)[C@H](O)[C@H]2O)[C@@H](O)[C@@H]1O | > 400 | Not toxic |  | Active |  |  | 
C[C@@H]1O[C@@H](O[C@H]2[C@H](OC(=O)[C@]34C[C@H](OC(=O)c5ccccc5O)C(C)(C)C[C@H]3C3=CC[C@@H]5[C@@]6(C)CC[C@H](O[C@@H]7O[C@H](CO[C@@H]8O[C@H](C)[C@H](O)[C@H](O)[C@H]8O[C@@H]8OC[C@@H](O)[C@H](O)[C@H]8O)[C@@H](O)[C@H](O)[C@H]7O[C@@H]7O[C@H](CO)[C@@H](O)[C@H](O)[C@H]7O)C(C)(C)[C@@H]6CC[C@@]5(C)[C@]3(C)C[C@H]4O)O[C@H](CO)[C@@H](O)[C@@H]2O)[C@H](O)[C@H](O[C@@H]2O[C@H](CO)[C@@H](O)[C@H](O)[C@H]2O)[C@H]1O[C@@H]1O[C@@H](CO)[C@H](O)[C@H]1O [ADIANTHIFOLIOSIDE B] |  |  |  |  | Dose-dependent effect | Active | 1.21
